According to ChEMBL document CHEMBL1126975 (J Med Chem, 1993):

Experiments:
[1] = biological target: T1, Amine oxidase [flavin-containing] B (Rattus norvegicus, UniProt P19643); experiment: In vitro inhibitory activity on rat brain MAO-B.
T1 sequence (P19643 whole entry): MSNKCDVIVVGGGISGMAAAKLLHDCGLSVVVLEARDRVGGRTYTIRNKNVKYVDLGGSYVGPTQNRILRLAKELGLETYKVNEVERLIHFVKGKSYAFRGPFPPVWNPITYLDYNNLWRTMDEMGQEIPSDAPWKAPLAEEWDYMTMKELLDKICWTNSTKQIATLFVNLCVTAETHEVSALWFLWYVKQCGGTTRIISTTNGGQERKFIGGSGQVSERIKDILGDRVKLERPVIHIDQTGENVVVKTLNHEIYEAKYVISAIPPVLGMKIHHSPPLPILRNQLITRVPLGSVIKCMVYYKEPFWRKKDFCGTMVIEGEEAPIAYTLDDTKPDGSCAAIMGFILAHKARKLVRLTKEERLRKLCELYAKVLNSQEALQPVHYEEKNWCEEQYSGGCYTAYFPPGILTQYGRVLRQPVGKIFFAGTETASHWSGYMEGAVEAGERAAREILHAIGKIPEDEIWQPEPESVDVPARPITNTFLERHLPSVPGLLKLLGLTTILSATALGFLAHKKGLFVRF
Method in brief: (§1)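 Radiochemical assay at 37 °C, pH 7.4: MAO A with 10 μM [14C]5-HT, MAO B with 5 μM [14C]PEA. Drug preincubated 20 min with enzyme. Three experiments in duplicate.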

[2] = biological target: T2, Amine oxidase [flavin-containing] A (Rattus norvegicus, UniProt P21396); experiment: In Vitro evaluation for the inhibitory activity on rat brain by MAO-A at 100 uM
T2 sequence (P21396 whole entry): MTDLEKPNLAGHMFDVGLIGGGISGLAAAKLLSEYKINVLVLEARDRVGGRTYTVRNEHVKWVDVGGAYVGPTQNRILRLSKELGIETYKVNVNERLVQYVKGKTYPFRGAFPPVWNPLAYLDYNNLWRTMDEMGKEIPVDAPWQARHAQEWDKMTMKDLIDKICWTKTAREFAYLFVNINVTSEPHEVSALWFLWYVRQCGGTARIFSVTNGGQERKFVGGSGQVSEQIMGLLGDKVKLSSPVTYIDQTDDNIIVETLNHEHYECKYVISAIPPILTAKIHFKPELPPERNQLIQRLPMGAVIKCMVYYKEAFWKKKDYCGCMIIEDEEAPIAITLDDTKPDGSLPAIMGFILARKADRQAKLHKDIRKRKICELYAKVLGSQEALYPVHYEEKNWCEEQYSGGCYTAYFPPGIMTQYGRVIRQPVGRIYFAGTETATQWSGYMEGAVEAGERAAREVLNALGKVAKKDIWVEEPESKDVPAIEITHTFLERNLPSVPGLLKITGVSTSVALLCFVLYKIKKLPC
Method in brief: (§2)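 Male Sprague-Dawley rat brain crude mitochondrial fraction, 0.195 mg protein/mL. Radiochemical assay at 37 °C, pH 7.4: MAO A with 10 μM [14C]5-HT, MAO B with 5 μM [14C]PEA. Drug preincubated 20 min with enzyme. […] Three experiments in duplicate.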

[3] = biological target: T1, Amine oxidase [flavin-containing] B; experiment: Compound was evaluated for the time-dependence inhibition of MAO-B at 20 minutes pre-incubation periods
Method in brief: (§3)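 Male Sprague-Dawley rat brain crude mitochondrial fraction, MAO B. Drug preincubated with enzyme at 37 °C for 0, 20, 30 or 60 min, then radiochemical assay with 5 μM [14C]PEA at pH 7.4. IC50 read graphically from 9–12 concentrations; three experiments in duplicate.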

[4] = biological target: T2, Amine oxidase [flavin-containing] A; experiment: In vitro inhibitory activity on rat brain by monoamine oxidase A (MAO-A); method in brief: as §1
[5] = biological target: T1, Amine oxidase [flavin-containing] B; experiment: Compound was evaluated for the time-dependence inhibition of MAO-B at 60 minutes preincubation periods; method in brief: as §3
[6] = biological target: T1, Amine oxidase [flavin-containing] B; experiment: Ex-Vivo Time course of evaluation for the percentage inhibition of MAO-B for 48 hr at single dose 5 mg/kg through oral gavage; assay type: organism-based; set-up: dose 5 mg/kg, route oral
Method in brief: (§4)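 Fasted male Sprague-Dawley rats (150 g) dosed orally by gavage, drug suspended in Tween 80 plus 0.5% methylcellulose; vehicle controls. The 100 mg/kg arm was dosed daily for 9 days. Four rats per time point; brains frozen and homogenized in 0.1 M phosphate pH 7.4. Assayed at 37 °C with 8 μM [14C]PEA for 1 min; toluene/ethyl acetate extraction. Percent inhibition vs control, mean ± SEM.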

[7] = biological target: T1, Amine oxidase [flavin-containing] B; experiment: Ex-Vivo Time course of evaluation for the percentage inhibition of MAO-B for 1 hr at single dose 5 mg/kg through oral gavage; assay type: organism-based; set-up: dose 5 mg/kg, route oral; method in brief: as §4
[8] = biological target: T1, Amine oxidase [flavin-containing] B; experiment: Ex-Vivo Time course of evaluation for the percentage inhibition of MAO-B for 0.5 hr at single dose 5 mg/kg through oral gavage; assay type: organism-based; set-up: dose 5 mg/kg, route oral; method in brief: as §4
[9] = biological target: T1, Amine oxidase [flavin-containing] B; experiment: Compound was evaluated for the time-dependence inhibition of MAO-B at 0 minute pre-incubation periods; method in brief: as §3
[10] = biological target: T1, Amine oxidase [flavin-containing] B; experiment: Ex-Vivo Time course of evaluation for the percentage inhibition of MAO-B for 4 hr at single dose 5 mg/kg through oral gavage; assay type: organism-based; set-up: dose 5 mg/kg, route oral; method in brief: as §4
[11] = biological target: T2, Amine oxidase [flavin-containing] A; experiment: Compound was evaluated for the time-dependence inhibition of MAO-A at 60 minutes of preincubated period. values are same with or without pre-incubation
[12] = biological target: T1, Amine oxidase [flavin-containing] B; experiment: Compound was evaluated for the time-dependence inhibition of MAO-B at 30 minutes pre-incubation periods; method in brief: as §3
[13] = biological target: T1, Amine oxidase [flavin-containing] B; experiment: Ex-Vivo percentage inhibition of MAO-B after 24 hr single 5 mg/kg dose by oral gavage; assay type: organism-based; set-up: dose 5 mg/kg, route oral
Method in brief: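 Ex vivo oral gavage in fasted male Sprague-Dawley rats (Tween 80 / 0.5% methylcellulose), four rats per group. Brain homogenate taken 24 h after dosing. MAO B assayed with 8 μM [14C]PEA, 1 min at 37 °C; percent inhibition vs vehicle control.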

[14] = Selectivity for B form was estimated by the ratio of IC50 (MAO A) at 60 min to that of (MAO B)
[15] = biological target: T1, Amine oxidase [flavin-containing] B; experiment: Ex-Vivo Time course of evaluation for the percentage inhibition of MAO-B for 1 hr at single dose 5 mg/kg through oral gavage (p<0.001); assay type: organism-based; set-up: dose 5 mg/kg, route oral; method in brief: as §4
[16] = biological target: T1, Amine oxidase [flavin-containing] B; experiment: Ex-Vivo Time course of evaluation for the percentage inhibition of MAO-B for 4 hr at single dose 5 mg/kg through oral gavage (p<0.001); assay type: organism-based; set-up: dose 5 mg/kg, route oral; method in brief: as §4
[17] = biological target: T1, Amine oxidase [flavin-containing] B; experiment: Ex-Vivo Time course of evaluation for the percentage inhibition of MAO-B for 0.5 hr at single dose 5 mg/kg through oral gavage (p<0.001); assay type: organism-based; set-up: dose 5 mg/kg, route oral; method in brief: as §4
[18] = biological target: T1, Amine oxidase [flavin-containing] B; experiment: Ex-Vivo Time course of evaluation for the percentage inhibition of MAO-B for 1 hr at single dose 5 mg/kg through oral gavage (p<0.01); assay type: organism-based; set-up: dose 5 mg/kg, route oral; method in brief: as §4
[19] = biological target: T2, Amine oxidase [flavin-containing] A; experiment: In Vitro evaluation for the inhibitory activity on rat brain by MAO-A at 100 uM; No Inhibition; method in brief: as §2
[20] = biological target: T1, Amine oxidase [flavin-containing] B; experiment: Ex-Vivo Time course of evaluation for the percentage inhibition of MAO-B for 4 hr at single dose 5 mg/kg through oral gavage [p<0.05 (Bonferroni''s test)]; assay type: organism-based; set-up: dose 5 mg/kg, route oral; method in brief: as §4

| SMILES | IC50 [1] | IC50 [4] | inhibition at 5 mg/kg [6] | inhibition at 5 mg/kg [8] | inhibition at 5 mg/kg [13] | other results |
| --- | --- | --- | --- | --- | --- | --- |
| CC(C#N)n1nc(-c2ccc(OCc3ccccc3)cc2)oc1=O (stereo not given) | 48000 nM | – | – | – | – | inhibition at 100 µM [2]: 4% |
| N#CCCn1nc(-c2ccc(OCc3ccccc3)cc2)oc1=S | 4.4 nM | 12000 nM | 8% | 68% | 21% | IC50 [3]: 6.6 nM; IC50 [5]: 3.7 nM; inhibition at 5 mg/kg [7]: 84%; IC50 [9]: 47 nM; inhibition at 5 mg/kg [10]: 74%; IC50 [11]: 12000 nM; IC50 [12]: 4.7 nM; Selectivity [14]: 3200 |
| N#CCCCn1nc(-c2ccc(OCc3ccccc3)cc2)oc1=O | 410 nM | – | – | – | – | IC50 [19]: Not Active |
| CC(C#N)Cn1nc(-c2ccc(OCc3ccccc3)cc2)oc1=O (stereo not given) | 2400 nM | – | – | – | – | inhibition at 100 µM [2]: 13% |

Second part, led by results:

| IC50 [1] | IC50 [4] | inhibition at 5 mg/kg [6] | inhibition at 5 mg/kg [8] | inhibition at 5 mg/kg [13] | SMILES | other results |
| --- | --- | --- | --- | --- | --- | --- |
| 7.5 nM | 3300 nM | 6% | – | -6% | N#CCCn1nc(-c2ccc(OCc3ccc(Cl)cc3)cc2)oc1=O | inhibition at 5 mg/kg [15]: 54%; inhibition at 5 mg/kg [16]: 47%; inhibition at 5 mg/kg [17]: 30% |
| 29 nM | 19000 nM | -7% | 12% | -3% | COc1cccc(COc2ccc(-c3nn(CCC#N)c(=O)o3)cc2)c1 | inhibition at 5 mg/kg [18]: 19%; inhibition at 5 mg/kg [10]: 6% |
| 15 nM | 25000 nM | 1% | 9% | -3% | Cc1ccc(COc2ccc(-c3nn(CCC#N)c(=O)o3)cc2)cc1 | inhibition at 5 mg/kg [20]: 14%; inhibition at 5 mg/kg [15]: 22% |
